SIAE primary: blocks human sialic acid acetylesterase. Q9HAT2. SIAE FP-Rh probe binding, fluorescence polarization. inhibition, % at 9.66 µM. 370,000 compounds, 0.69% hits. AID 1053197;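 active = inhibition above a cutoff: mean of compounds within the control limits plus 3 SD of those, cut at about 17% in these data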;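 note: 0% = plate median of compound wells and 100% = probe without SIAE protein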
ABHD4 inh: ABHD4 (mouse) inhibition, primary FP screen; 370,000 compounds, 0.54% hits; inhibition, % at 8.92 µM; purified mABHD4, FP-Rh probe fluorescence polarization; AID 720543;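 active = inhibition exceeding the mean over every tested compound plus 3 SD, cut at about 30% in these data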;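 note: 0% = plate median of compound wells and 100% = S159A mutant with DMSO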
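Test system: mABHD4 protein | Buffer or medium: HEPES pH 7.0 buffer, 150 mM NaCl, 0.01% Pluronic F-127 | Probe or stimulus: FP-Rh fluorescent activity-based probe, added after compound pre-incubation | Timing: Pre-incubation 45 min, probe exposure 60 min, at 25 °C | Technique: Fluorescence polarization, excitation 525 nm, emission 598 nm, BODIPY TMR filters | Repeats: Single well per compound (singlicate)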
HTRA1 inh: blocks human HTRA1 serine peptidase; recombinant HTRA1, FP-rhodamine activity-based probe, fluorescence polarization; inhibition, % at 5.96 µM; 340,000 compounds, 0.5% hits; AID 504803; in the data active = inhibition above about 36%;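 note: 0% = enzyme with DMSO and 100% = wells lacking enzyme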
PRMT1 FP inh: blocks human protein arginine methyltransferase 1 | Q99873 | recombinant PRMT1, activity-based probe fluorescence polarization | inhibition, % at 2.79 µM | 370,000 compounds, 1.3% hits;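 active = inhibition above about 21% made by adding two undisclosed values, limit read from the data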
Target sequence (Q99873 whole entry, looked up): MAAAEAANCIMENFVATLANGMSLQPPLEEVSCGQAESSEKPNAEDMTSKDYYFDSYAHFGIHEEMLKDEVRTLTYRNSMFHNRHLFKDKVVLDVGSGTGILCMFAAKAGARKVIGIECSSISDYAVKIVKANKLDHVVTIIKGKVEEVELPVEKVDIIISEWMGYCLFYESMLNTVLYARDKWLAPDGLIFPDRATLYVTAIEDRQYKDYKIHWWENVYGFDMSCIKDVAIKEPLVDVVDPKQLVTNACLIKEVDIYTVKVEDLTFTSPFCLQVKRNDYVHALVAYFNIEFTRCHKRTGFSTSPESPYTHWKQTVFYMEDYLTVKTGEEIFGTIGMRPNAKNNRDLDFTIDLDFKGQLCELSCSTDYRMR
TCR CD3 inh: human TCR-CD3 binding inhibition | inhibition, % at 9.4 µM | 360,000 compounds, 0.37% hits | TAMRA-labeled TCR probe fluorescence, biochemical; in the data active = inhibition above about 19%;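 note: recombinant mutant TCR 2C K166C tagged with TAMRA read by polarization; 0% = receptor in buffer alone and 100% = receptor with positive control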
SIAE confirm: human SIAE inhibition, confirmation; shares compounds with SIAE primary; SIAE FP-Rh activity-based probe, fluorescence polarization; inhibition, % at 9.66 µM; 2,300 compounds, 13% hits; AID 1117263;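 active = mean inhibition of the replicates above the hit cutoff set in the primary screen, cut at about 17% in these data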;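 note: 0% = SIAE with DMSO and probe and 100% = probe without SIAE; inhibitors lower polarization as more probe stays unbound to SIAE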
Active calls of the source: *; / = no result shown. An excerpt weighted towards active compounds, which were near 2.7% of everything screened.

SMILES	SIAE primary	ABHD4 inh	HTRA1 inh	PRMT1 FP inh	TCR CD3 inh	SIAE confirm
COc1ccc(C2=CC(=O)OC3(CCCCC3)O2)cc1	18.6*	6.2	-6.4	0.3	2.2	-4.3
Fc1ccc2nc(Nc3nc4cc5c(cc4s3)OCCO5)sc2c1	32.0*	11.9	-15.5	-0.7	-7.8	5.6
CNC(=S)N(Cc1cccs1)Cc1cc2cc(OC)ccc2[nH]c1=O	42.4*	13.4	-0.3	-1.8	7.5	72.6*
Cn1c(/C=C/c2ccccc2)nc2ccccc2c1=O	-6.2	-2.0	-0.8	-2.5	9.0	/
COC(=O)[C@H](Cc1ccccc1)N1CC=CS1(=O)=O	-2.7	8.5	/	-0.5	0.0	/
COc1cc(/C=N\NC(=O)c2ccc(-c3ccccc3)cc2)cc(OC)c1O	27.9*	20.0	-9.5	-2.5	2.2	10.2
CCn1c(CCNC(=O)c2ccc(Cl)cc2)n[nH]c1=S	22.1*	2.2	1.5	-0.6	-1.9	-2.3
c1ccc2c(c1)oc1c(-c3cccc4nccn34)cccc12	-0.8	-5.5	/	-1.5	-2.6	/
CCOC(=O)c1c(/N=C/C2=C(O)CCCC2=O)sc(C)c1C	18.0*	-13.4	-3.5	2.5	-2.5	2.2
Cc1cc(S(=O)(=O)c2ccc([N+](=O)[O-])cn2)ccc1Br	23.7*	1.4	0.1	11.3	-3.6	7.3
CCCS(=O)(=O)NC(=O)C1(C)CCN(C(=O)c2ccc(OC)cc2OC)C1 (stereo not given)	6.5	10.2	/	4.4	-5.2	/
CC(C)COc1ccc(-c2csc(N3CCC(C(N)=O)CC3)n2)cc1	-1.5	4.6	/	-2.3	/	/
OCCOCCN1CCN(C2=Nc3ccccc3Sc3ccccc32)CC1	-4.1	-3.9	4.1	3.7	-6.4	/
CCN(C(=S)Nc1cccc(C)c1)c1ccccc1	23.5*	1.6	-1.0	-4.0	3.5	-0.5
COc1cc(CNc2ccc(O)cc2)cc(Br)c1OCc1ccccc1F	/	/	32.6	/	/	/
CCC1CCC2(CC1)NC(=O)N(CC(=O)NCc1ccccc1Cl)C2=O (stereo not given)	17.4*	6.1	-1.4	-1.7	8.9	3.5
Cc1cc(C)c2c(N)c(C(=O)N3CCc4ccccc4C3)sc2n1	3.6	-0.1	-7.4	4.5	-2.3	/
Cc1ccc(Cl)cc1-c1cc(C(=O)NCc2cc(C(F)(F)F)cc(C(F)(F)F)c2)[nH]n1	-15.3	-41.8	/	-1.6	-2.5	/
NS(=O)(=O)c1ccc(N2CCCC2=O)c([N+](=O)[O-])c1	-0.2	-1.4	2.9	-0.9	1.6	/
O=C1NC(=Nc2ccccc2)S/C1=C\C=C\c1ccco1	23.8*	21.1	17.9	20.5	9.4	1.4
Cc1ccc2oc(C(=O)NCCCN3CCOCC3)c(C)c2c1	-3.5	-0.1	1.9	-2.3	2.3	/
CN(C)c1cccc2c(S(=O)(=O)NC(=O)[C@H]3O[C@@H](n4cnc5c(N)ncnc54)[C@H](O)[C@@H]3O)cccc12	55.8*	6.7	/	4.5	10.1	53.0*
COc1ccc(S(=O)(=O)Nc2cccc3c2O[C@H](CN(C)C(=O)Nc2ccccc2)[C@@H](C)CN([C@H](C)CO)C3=O)cc1	4.0	3.0	-8.4	2.2	-9.4	/
CCOCCc1nnc(NC(=O)CCS(=O)(=O)c2ccccc2)s1	-3.3	-6.1	7.9	-1.6	2.3	/
COc1ccc(-c2[nH]c(-c3ccc4c(c3)OCO4)nc2-c2ccccc2)cc1	21.4*	15.1	18.3	-1.4	0.2	4.1
SMILES	SIAE primary	ABHD4 inh	HTRA1 inh	PRMT1 FP inh	TCR CD3 inh	SIAE confirm
COc1ccc(OC)c([N+](=O)[O-])c1C(N)=O	33.0*	2.0	1.8	7.5	3.8	1.9
Cc1ccc(-n2c3c(cc(C(=O)NCCCN4CCOCC4)c2=O)C(=O)CC(C)(C)C3)cc1	18.9*	0.2	3.6	-1.9	1.7	-0.6
COc1ccccc1C(=O)N/C(=C\c1cn(C)c2ccccc12)C(=O)N1CCOCC1	21.2*	0.8	-2.9	-0.1	8.9	-30.6
Cc1ccccc1N1CCN(S(=O)(=O)Cc2ccccc2)CC1	/	/	-11.0	/	/	/
COc1ccc(C(=O)N(C)[C@H]2C[C@H]3c4[nH]c5c(-c6ccccc6)cccc5c4CCN3C(=O)[C@H]2[C@H](C)O)cc1	9.7	0.5	/	-1.6	6.3	/
O=C1CC(c2ccco2)=Nc2ccccc2N1	0.1	2.3	4.2	-1.1	2.7	/
CCOC(=O)c1sc(Nc2nc3c(OC)cccc3s2)cc1C	19.4*	8.6	-1.8	-1.1	-6.5	0.8
COCCOC(=O)c1c(C)n(C)c2ccc(OC(=O)N3CCOCC3)cc12	6.9	-0.5	-0.1	0.7	4.4	/
Cc1cccc(C)c1OCc1nc2ccccc2[nH]1	-7.1	5.6	2.1	1.1	-9.3	/
Cc1ccc([N+](=O)[O-])cc1NC(=O)C1CCCC1	5.1	-5.8	1.7	-4.1	6.4	/
CC(=O)Nc1ccc(C(=O)N/N=C/c2ccccc2OCc2ccccc2)cc1	-44.3	-45.6	-53.2	0.1	6.4	/
CCCOn1nnnc1-c1ccccc1	18.4*	8.2	2.4	-1.8	5.2	3.2
O=C(Nc1ccc(S(=O)(=O)Nc2nccs2)cc1)C1CCCCC1	20.2*	-3.7	-1.1	-1.5	5.3	5.3
O=C(NCc1ccccc1)[C@@H]1CCCN1C(=O)[C@H]1CCCN1C(=O)c1ccc(F)cc1F	3.9	-1.1	/	2.2	8.8	/
O=C(NCCO)c1cccc(-c2cnc3cccnn23)c1	-2.0	0.4	/	-3.6	-3.1	/
COc1ccc2c(O)c(-c3c(C)cc(C)cc3C)c(=O)[nH]c2c1	-2.4	3.8	2.3	-3.7	-0.2	/
Cc1c(NC(=S)NC(=O)c2cccc(Br)c2)c(=O)n(-c2ccccc2)n1C	17.1*	-1.4	-4.7	-0.8	0.7	3.3
O=C1NCCN(CC2CCN(CCc3ccccc3)CC2)C1=O	12.1	8.4	3.9	-0.6	-8.2	/
CCc1ccccc1NC(=O)CN(C)C(=O)CSc1nn(-c2ccc(F)cc2)c(=S)s1	18.0*	-11.4	-8.5	-1.4	-0.8	0.3
Nc1ncnc2c1ncn2[C@@H]1O[C@H](C(=O)N[C@@H](CO)Cc2ccccc2)[C@@H](O)[C@H]1O	25.5*	6.5	/	1.0	-0.4	25.2*

Assay outcomes (PubChem BioAssay)
